Bioassay records (PubChem BioAssay)
The sample as a whole holds a higher share of hits than the screen did.
E-sel inducer = E-selectin induction in HUVECs, primary screen, imaging, HUVEC, immunofluorescence imaging, single point; P16581; normalized: neutral wells 0, TNF-alpha wells 100; activation, % at 7.58 µM; 260,000 tested, 0.37% active; AID 686992, 2013;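 active means mean E-selectin-positive cell signal at least 10% of the positive control, reached in at least 60% of replicates, without over 20% cell loss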
Target sequence (P16581 whole entry, looked up): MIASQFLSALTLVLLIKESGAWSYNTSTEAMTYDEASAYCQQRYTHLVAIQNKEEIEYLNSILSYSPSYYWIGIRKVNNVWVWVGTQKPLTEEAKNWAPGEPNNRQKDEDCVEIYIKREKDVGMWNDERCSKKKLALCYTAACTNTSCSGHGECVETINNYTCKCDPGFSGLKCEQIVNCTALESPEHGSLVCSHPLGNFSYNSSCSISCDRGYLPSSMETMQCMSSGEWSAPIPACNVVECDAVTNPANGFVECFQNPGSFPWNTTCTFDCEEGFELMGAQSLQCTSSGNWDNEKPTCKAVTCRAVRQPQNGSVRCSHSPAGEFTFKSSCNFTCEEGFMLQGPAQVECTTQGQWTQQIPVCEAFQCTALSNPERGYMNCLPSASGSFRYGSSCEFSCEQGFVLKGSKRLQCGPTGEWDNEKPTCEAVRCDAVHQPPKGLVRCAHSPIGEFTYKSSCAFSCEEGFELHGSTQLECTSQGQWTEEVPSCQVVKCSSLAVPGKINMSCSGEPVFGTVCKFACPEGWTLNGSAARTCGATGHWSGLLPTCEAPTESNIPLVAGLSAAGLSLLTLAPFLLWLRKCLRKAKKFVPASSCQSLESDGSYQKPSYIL
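assay system = HUVEC, human umbilical vein endothelial cells | input = 3,000 HUVEC seeded per well | medium = EGM-2 growth medium on 0.1% gelatin-coated wells | dosing = one compound dose added by pin transfer | signal = immunofluorescence imaging | read-out basis = % PE-positive cells | control set = TNF-alpha, DMSO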
Numbers without * were called inactive.

Results for Cc1cc2cc(CNC(=O)NC3CCCCC3)ccc2n1C ?
E-sel inducer: 0

How did O=C(COC(=O)c1ccccc1-n1cnnn1)c1ccc(Br)cc1 do in these assays?
E-sel inducer: -1

How did CC(Oc1cc2oc(=O)c3c(c2cc1Cl)CCC3)C(=O)NCCCn1ccnc1 (configuration not stated) do in these assays?
E-sel inducer: 0

What do the screens show for `C[C@H](CO)N1C[C@H](C)[C@@H](CN(C)S(=O)(=O)c2ccccc2)Oc2ccc(NC(=O)Cn3cnnn3)cc2C1=O`?
E-sel inducer: 0

How did COc1ccc(NC(=O)N(C)C[C@H]2Oc3ccc(NC(=O)CCCCCC(=O)Nc4ccccc4N)cc3CC(=O)N([C@H](C)CO)C[C@@H]2C)cc1 do in these assays?
E-sel inducer: 0

How did Cc1cc2c(SCc3ccccc3Cl)nc(N)nc2nc1C do in these assays?
E-sel inducer: 88*

Results for CC(C)c1ccc(C(=O)Nc2nnc(S(=O)(=O)N3CCCCC3)s2)cc1 ?
E-sel inducer: 45*

Results for O=C(Nc1ccc(F)cc1)N1CC(=O)N2[C@H](C1)[C@H](c1ccc(C#Cc3ccc(F)cc3)cc1)[C@@H]2CO ?
E-sel inducer: 0

What do the screens show for `CCC(=O)N1C[C@H](C)[C@H](OC)CN(C)C(=O)c2cc(NC(=O)Nc3cccc(F)c3)ccc2OC[C@H]1C`?
E-sel inducer: 1

How did C[C@@H]1CN([C@@H](C)CO)C(=O)c2cc(NC(=O)Nc3ccc(C(F)(F)F)cc3)ccc2O[C@@H]1CN(C)C(=O)Nc1ccc(C(F)(F)F)cc1 do in these assays?
E-sel inducer: 1

How did C[C@@H]1CCCCO[C@H](CN(C)C(=O)CCCN(C)C)[C@@H](C)CN([C@H](C)CO)C(=O)c2cc(NC(=O)Nc3cccc4ccccc34)ccc2O1 do in these assays?
E-sel inducer: 0

Results for CCCn1cnc2c(SCc3ccccc3Cl)nc(N)nc21 ?
E-sel inducer: 0

Results for CN(C)C(=O)C[C@@H]1C[C@@H]2c3cc(NS(=O)(=O)c4ccccc4)ccc3O[C@@H]2[C@@H](CO)O1 ?
E-sel inducer: 0

How did O=C(NCCCNC(=O)c1cnccn1)c1ccc(Cl)cc1 do in these assays?
E-sel inducer: 0

How did C[C@H]1CN([C@@H](C)CO)C(=O)Cc2cc(NC(=O)Nc3ccc(F)cc3)ccc2O[C@H]1CN(C)Cc1ccc(C(=O)O)cc1 do in these assays?
E-sel inducer: -4

Results for COc1cc(N)c(Cl)cc1C(=O)OCC(=O)c1cccs1 ?
E-sel inducer: 1

Results for CO[C@@H]1CN(C)C(=O)c2cc(NS(C)(=O)=O)ccc2OC[C@H](C)N(C(=O)C2CCCCC2)C[C@@H]1C ?
E-sel inducer: 0

How did Cn1c2ccccc2c2cc(/C=N/NC(=O)c3cc(O)ccc3O)ccc21 do in these assays?
E-sel inducer: 0

How did COCC(=O)Nc1ccc2c(c1)C(=O)N(C)C[C@@H](OC)[C@H](C)CN(C(=O)c1cnccn1)[C@H](C)CO2 do in these assays?
E-sel inducer: 0

Results for Cc1ccc(NC(=O)C2CCN(C(=O)c3ccccc3C)CC2)cc1 ?
E-sel inducer: 15

What do the screens show for `CCCCN(CC)CCCNC(=O)c1cc2c(=O)n(CC)c3ccccc3c2s1`?
E-sel inducer: 0

Results for COc1cccc(S(=O)(=O)N2C[C@H](O)COC[C@@H]3O[C@H](CC(=O)N4CCOCC4)CC[C@H]32)c1 ?
E-sel inducer: 0

How did C[C@@H]1CN([C@@H](C)CO)C(=O)c2cc(NC(=O)CCN3CCOCC3)ccc2O[C@@H]1CN(C)Cc1ccncc1 do in these assays?
E-sel inducer: 8

What do the screens show for `COc1cc(N)c(Cl)cc1C(=O)OCC(=O)NCc1cccs1`?
E-sel inducer: 73*

What do the screens show for `Cn1cnc(S(=O)(=O)N2CC[C@@H]3[C@@H](CO)Nc4ccc(C#Cc5ccccc5F)cc4[C@@H]32)c1`?
E-sel inducer: 1

Results for O=C(Nc1nc(-c2nc3ccccc3s2)cs1)c1ccco1 ?
E-sel inducer: 0

Results for C[C@@H]1CN([C@@H](C)CO)C(=O)Cc2cc(NC(=O)c3ccncc3)ccc2O[C@@H]1CN(C)S(C)(=O)=O ?
E-sel inducer: 37*

What do the screens show for `O=C(C1CCCCC1)N1CC(=O)N2[C@@H](CO)[C@@H](c3ccc(C#Cc4cccc(F)c4)cc3)[C@@H]2C1`?
E-sel inducer: 0

How did O=C1Nc2ccccc2C1C(C[N+](=O)[O-])c1ccccn1 (configuration not stated) do in these assays?
E-sel inducer: 0

What do the screens show for `CCN(C(=O)COC(=O)/C=C/c1ccc(F)cc1)C1CCCCC1`?
E-sel inducer: 0

Results for O=C([C@@H]1[C@@H](CO)[C@@H]2Cn3c(cccc3=O)[C@H]1N2C(=O)CC1CC1)N1CCCCC1 ?
E-sel inducer: -1

How did Cc1ccc(NCc2nnc(SCC(=O)Nc3nnc(C)s3)n2C)cc1 do in these assays?
E-sel inducer: 0

What do the screens show for `Cc1noc(C)c1NC(=O)Nc1cccc2c1O[C@H](CN(C)Cc1ccccc1)[C@@H](C)CN([C@H](C)CO)C2=O`?
E-sel inducer: 0

What do the screens show for `C[C@H](CO)N1C[C@H](C)[C@H](CN(C)Cc2ccc3c(c2)OCO3)Oc2ccc(NC(=O)Cc3cn(C)c4ccccc34)cc2C1=O`?
E-sel inducer: 43*

How did CCCC(=O)N1CC2(C1)CN(C(=O)Nc1ccc(F)cc1)[C@@H](CO)c1c2c2ccc(OC)cc2n1C do in these assays?
E-sel inducer: 0

Results for C[C@@H]1CN([C@H](C)CO)C(=O)c2cc(NC(=O)Nc3ccc(F)cc3)ccc2O[C@@H]1CN(C)S(=O)(=O)c1cccs1 ?
E-sel inducer: -2

Results for CCC(=O)N1[C@@H]2c3cccc(=O)n3C[C@H]1[C@H](CO)[C@H]2C(=O)N1CCCCC1 ?
E-sel inducer: 0

How did C[C@@H]1CN([C@H](C)CO)C(=O)c2cc(NC(=O)Nc3ccc(C(F)(F)F)cc3)ccc2O[C@H]1CN(C)Cc1ccc(Oc2ccccc2)cc1 do in these assays?
E-sel inducer: -6

What do the screens show for `CCCC(=O)Nc1ccc2c(c1)C(=O)N(C)[C@H]1CC[C@@H](CC(=O)Nc3ccccc3)O[C@@H]1CO2`?
E-sel inducer: 0

How did C[C@H](CO)N1C[C@H](C)[C@@H](CN(C)S(=O)(=O)c2ccc(Cl)cc2)Oc2ccc(NS(=O)(=O)c3ccc(F)cc3)cc2CC1=O do in these assays?
E-sel inducer: 59*

Results for C[C@H]1CN([C@@H](C)CO)C(=O)Cc2cc(NC(=O)C3CCCCC3)ccc2O[C@H]1CN(C)C(=O)NC1CCCCC1 ?
E-sel inducer: 307*

Results for C[C@@H]1CN([C@H](C)CO)C(=O)c2cc(NC(=O)CCCCCC(=O)Nc3ccccc3N)ccc2O[C@@H]1CN(C)C(=O)Nc1ccc2c(c1)OCO2 ?
E-sel inducer: 100*

What do the screens show for `C[C@H]1CN([C@@H](C)CO)C(=O)Cc2cc(NC(=O)Nc3ccc(F)cc3)ccc2O[C@@H]1CN(C)Cc1ccc(C(=O)O)cc1`?
E-sel inducer: 2

How did COc1cccc(CNC(=O)c2cc3c(c(-c4cccc(-c5cccc(C#N)c5)c4)n2)[C@H](CCO)N(S(=O)C(C)(C)C)C3)c1 (some centres not stated) do in these assays?
E-sel inducer: 49*

How did C[C@@H]1CN([C@@H](C)CO)C(=O)c2cc(NC(=O)Cc3cn(C)c4ccccc34)ccc2O[C@@H]1CN(C)Cc1ccc(Cl)c(Cl)c1 do in these assays?
E-sel inducer: -8

What do the screens show for `CCOC(=O)c1cc2c(=Cc3ccc(N(C)C)cc3)c3ccccc3n2[n+]1C`?
E-sel inducer: 139*

Results for N#Cc1ccc(-c2csc(NC3=NCCCCC3)n2)cc1 ?
E-sel inducer: 44*

What do the screens show for `COc1ccc(Nc2ccc(Nc3ccc(OC)cc3)nn2)cc1`?
E-sel inducer: 0

How did CCC(C)NC(=O)c1cc2c(=O)n(CC)c3ccccc3c2s1 (configuration not stated) do in these assays?
E-sel inducer: 0

How did C[C@@H]1CN([C@H](C)CO)C(=O)c2cc(NC(=O)Cc3cn(C)c4ccccc34)ccc2O[C@H]1CN(C)Cc1ccc(Cl)c(Cl)c1 do in these assays?
E-sel inducer: 51*

Results for C[C@@H]1CN([C@@H](C)CO)C(=O)c2cc(N(C)C)ccc2O[C@@H]1CN(C)S(=O)(=O)c1cn(C)cn1 ?
E-sel inducer: -10
